Results collected from several papers.
Protocols differ between the studies behind these lines.
Cell line: A549
Observed: cell growth or viability

COc1cccc(NC(=O)Nc2nc3cc(-c4ccc5ncn(CC(=O)N6CCOCC6)c(=O)c5c4)ccc3s2)c1 — IC50 (MTT; 72 h): > 20 µM
O=C(NO)Nc1nc2c(Cl)cc(Cl)cc2c(=O)n1-c1ccc(Cl)cc1 — IC50 (MTT; 48 h): > 200 µM
CNC(=O)c1cc(Oc2ccc(NC(=O)Nc3ccc(Cl)c(C(F)(F)F)c3)cc2)ccn1 — IC50 (MTT; 48 h): 12.2 µM
COc1cccc(NC(=O)Nc2nc3cc(-c4ccc5ncn(CCN6CCOCC6)c(=O)c5c4)ccc3s2)c1 — IC50 (MTT; 72 h): 1.14 µM
N=C(N)c1ccc(OCCCCCOc2ccc(C(=N)N)cc2)cc1 — IC50 (ATP luminescence; 72 h): 12.8 µM
CCCCn1cnc2ccc(-c3ccc(NC(=O)NC(C)(C)C)nc3)cc2c1=O — IC50 (CCK-8; 72 h): > 10 µM
O=C(Nc1ccc(C(F)(F)F)cc1)Nc1nc2cc(-c3ccc4ncn(CCN5CCOCC5)c(=O)c4c3)ccc2s1 — IC50 (MTT; 72 h): 2.01 µM
O=C(C=Cc1ccc(OCCCCOc2ccc(C=CC(=O)c3cccs3)cc2)cc1)c1cccs1 — IC50 (MTT; 48 h): 232 µM
CC(C)CNC(=S)N/N=C/c1cccc2cc3ccccc3nc12 — IC50 (MTT; 48 h): > 50 µM
O=C1/C(=C/c2ccc3ccccc3c2O)NC(=S)N1c1ccccc1 — IC50 (MTT): 5.2 µg/mL
C/C(=N/NC(=O)c1cn(-c2ccccc2)nc1-c1ccc(Br)cc1)c1c(O)cc(C)oc1=O — IC50 (MTT; 48 h): 140 µM
CC(C)[C@@H]1NC(=O)[C@@H](CCCNC(=N)N)NC(=O)[C@H](C)NC(=O)[C@@H](CCCN)NC(=O)[C@H](Cc2ccccc2)NC(=O)[C@@H](Cc2ccccc2)NC1=O — IC50 (ATP luminescence; 72 h): > 100 µM
CC(=O)O[C@@]12CO[C@@H]1C[C@H](O)[C@@]1(C)C(=O)[C@H](O)C3=C(C)[C@@H](OC(=O)[C@H](O)[C@@H](NC(=O)OC(C)(C)C)c4ccccc4)C[C@@](O)([C@@H](OC(=O)c4ccccc4)[C@H]21)C3(C)C — IC50 (MTT; 24 h): > 60 µg/mL
CCCC(=O)Nc1ccc(-c2ccc3ncn(CCC)c(=O)c3c2)cn1 — IC50 (CCK-8; 72 h): 0.46 µM
O=C(O)c1ccc(NCc2ccccc2)cc1 — IC50 (resazurin; 72 h): > 100 µM
CN(C)CCn1cnc2ccc(-c3ccc4sc(NC(=O)Nc5ccc(F)cc5)nc4c3)cc2c1=O — IC50 (MTT; 72 h): 0.98 µM
NNc1nc2c(Cl)cc(Cl)cc2c(=O)n1-c1ccc(F)cc1 — IC50 (MTT; 48 h): 80 µM
C/C(=N\C(=O)/N=C(\C)c1c(O)c2ccccc2oc1=O)c1c(O)c2ccccc2oc1=O — IC50 (MTT; 48 h): 19.7 µM
CNC(=S)N/N=C/c1cccc2cc3ccccc3nc12 — IC50 (MTT; 48 h): 26.9 µM
NS(=O)(=O)c1ccc(-n2nc(C(=O)NN=Cc3cccnc3)cc2-c2ccccc2)cc1 — IC50 (fluorescence; 48 h): 24.6 µM
CNCc1cc(OC)cc2c1CN(c1cccc(-c3nncn3C(C)CC(F)(F)F)n1)C2=O (stereo not drawn) — IC50 (CCK-8): > 10 µM
O=C(N[C@@H](CSCc1ccccc1)C(=O)NO)c1ccccc1 — IC50 (MTT; 48 h): 201 µM
COc1ccc(CNc2ccc(C(=O)O)cc2)cc1OC — IC50 (resazurin; 72 h): > 100 µM
CCCNC(=S)N/N=C/c1cccc2cc3ccccc3nc12 — IC50 (MTT; 48 h): > 50 µM
OC1CCN(c2ccc(/C=N/NC(=S)Nc3ccccc3)cc2)CC1 — IC50 (MTT; 24 h): 3.77 µM
C(=N\Nc1cc(N/N=C/c2ccc3ccccc3n2)ncn1)/c1ccc2ccccc2n1 — IC50 (MTT; 48 h): 16.7 µM
CN1CCC(NC2CCc3[nH]c4c(C(N)=O)ccc(-c5ccccc5Cl)c4c3C2)CC1 (stereo not drawn) — IC50 (96 h): 0.0301 µM
CC(C)CNC(=S)N/N=C/c1ccc(N2CCC(O)CC2)cc1 — IC50 (MTT; 24 h): 1.5 µM
NS(=O)(=O)c1ccc(-n2nc(-c3nnc(S)o3)cc2-c2ccccc2)cc1 — IC50 (fluorescence; 48 h): 26.9 µM
COC(=O)c1cc(C(C)=NNc2nc(-c3cccc4cc[nH]c34)cs2)ccc1O — IC50 (MTT; 96 h): 92.3 µM
O=C(NO)Nc1nc2ccc(Br)cc2c(=O)n1-c1ccccc1 — IC50 (MTT; 48 h): 28 µM
COc1cccc(NC(=O)Cn2cc(COc3ncnc4[nH]cnc34)nn2)c1 — IC50 (MTT): 30.2 µM
O=C(O)c1ccc(NCc2ccc([N+](=O)[O-])cc2)cc1 — IC50 (resazurin; 72 h): > 100 µM
C/C(=N\c1nc(N)nc(/N=C(\C)c2c(O)c3ccccc3oc2=O)n1)c1c(O)c2ccccc2oc1=O — IC50 (MTT; 48 h): 5.58 µM
O=C(O)c1ccc(NCc2ccc(Br)cc2)cc1 — IC50 (resazurin; 72 h): > 100 µM
CCCCn1cnc2ccc(-c3ccc(NC(C)=O)nc3)cc2c1=O — IC50 (CCK-8; 72 h): > 10 µM
NS(=O)(=O)c1ccc(-n2nc(C(=O)NN=Cc3ccccc3O)cc2-c2ccccc2)cc1 — IC50 (fluorescence; 48 h): 9.25 µM
O=C(Nc1ccc(F)cc1)Nc1nc2cc(-c3ccc4ncn(CC(=O)N5CCOCC5)c(=O)c4c3)ccc2s1 — IC50 (MTT; 72 h): > 20 µM
Cc1ccc(NNc2nc3ccc(Br)cc3c(=O)n2-c2ccccc2)cc1 — IC50 (MTT; 48 h): 17.4 µM
O=C(Nc1ccc(F)cc1)Nc1nc2cc(-c3ccc4ncn(Cc5ccccc5)c(=O)c4c3)ccc2s1 — IC50 (MTT; 72 h): 2.83 µM
CCCCC(=O)Nc1ccc(-c2ccc3ncn(CCC)c(=O)c3c2)cn1 — IC50 (CCK-8; 72 h): 0.11 µM
COc1ccc(NC(=O)Nc2nc3cc(-c4ccc5ncn(CCN6CCOCC6)c(=O)c5c4)ccc3s2)cc1 — IC50 (MTT; 72 h): 1.4 µM
O=C(Nc1ccc(-c2ccc3ncn(Cc4ccccc4)c(=O)c3c2)cn1)C1CCCC1 — IC50 (CCK-8; 72 h): > 10 µM
Cc1ccc(NC(=O)Nc2nc3cc(-c4ccc5ncn(Cc6ccccc6)c(=O)c5c4)ccc3s2)cc1 — IC50 (MTT; 72 h): 7.61 µM
COc1cc(CNc2ccc(C(=O)O)cc2)cc(OC)c1O — IC50 (resazurin; 72 h): > 100 µM
CC(C)[C@H](NC(=O)[C@H](Cc1c[nH]c2ccccc12)NC(=O)[C@H](Cc1c[nH]cn1)NC(=O)[C@H](CCCNC(=N)N)NC(=O)[C@H](CCCNC(=N)N)NC(=O)[C@H](Cc1c[nH]c2ccccc12)NC(=O)[C@H](Cc1c[nH]c2ccccc12)NC(=O)[C@H](Cc1c[nH]cn1)NC(=O)[C@H](Cc1c[nH]c2ccccc12)NC(=O)[C@H](CCCNC(=N)N)NC(=O)[C@@H](N)CCCCN)C(=O)N[C@H](C(=O)N[C@@H](Cc1c[nH]c2ccccc12)C(N)=O)C(C)C — IC50 (MTT; 24 h): 106 µM
OC1CCN(c2ccc(/C=N/NC(=S)NCc3ccccc3)cc2)CC1 — IC50 (MTT; 24 h): 4.25 µM
CCCCn1cnc2ccc(-c3ccc(NC(=O)c4ccccc4)nc3)cc2c1=O — IC50 (CCK-8; 72 h): > 10 µM
Cc1cc(NS(=O)(=O)c2ccc(NC(=O)/C(C#N)=C/c3cccnc3)cc2)no1 — IC50 (MTT; 48 h): > 200 µM
Cc1ccc(NC(=O)Nc2ccc(-c3ccc4ncn(Cc5ccccc5)c(=O)c4c3)cn2)cc1 — IC50 (CCK-8; 72 h): > 10 µM
OC1CCN(c2ccc(/C=N/NC(=S)Nc3cccc(Cl)c3Cl)cc2)CC1 — IC50 (MTT; 24 h): 0.58 µM
